# Laboratory results: ChEMBL document CHEMBL3046382, “Synthesis and insecticidal activities and SAR studies of novel benzoheterocyclic diacylhydrazine derivatives” (2009)
# Assays:
# Assay type in all cases: functional
# [1] = tested on: Culicidae; assay: Toxicity against fourth-instar larvae of Culex pipiens pallens assessed as mortality at 0.5 mg/kg measured after 7 to 10 days
# Outline: (§1)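 For each concentration, 1 mL of dilution was added to 99 mL water and 20 fourth-instar larvae introduced. Percentage mortality assessed 7–10 days after treatment.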
# [2] = tested on: Mythimna separata; assay: Stomach toxicity in fourth-instar Mythimna separata(Oriental armyworm) larvae in compound treated corn leaves assessed as mortality at 200 mg/kg measured after 4 days; conditions: 96 h
# [3] = tested on: Culicidae; assay: Toxicity against fourth-instar larvae of Culex pipiens pallens assessed as mortality at 2 mg/kg measured after 7 to 10 days; outline: as §1
# [4] = tested on: Mythimna separata; assay: Stomach toxicity in fourth-instar Mythimna separata (Oriental armyworm) larvae in compound treated corn leaves assessed as mortality at 100 mg/kg measured after 4 days; conditions: 96 h
# [5] = tested on: Culicidae; assay: Toxicity against fourth-instar larvae of Culex pipiens pallens assessed as mortality at 1 mg/kg measured after 7 to 10 days; outline: as §1
# [6] = tested on: Mythimna separata; assay: Stomach toxicity in fourth-instar Mythimna separata (Oriental armyworm) larvae in compound treated corn leaves assessed as mortality at 25 mg/kg measured after 4 days; conditions: 96 h
# [7] = tested on: Mythimna separata; assay: Stomach toxicity in fourth-instar Mythimna separata (Oriental armyworm) larvae in compound treated corn leaves assessed as mortality at 10 mg/kg measured after 4 days; conditions: 96 h
# [8] = tested on: Mythimna separata; assay: Stomach toxicity in fourth-instar Mythimna separata (Oriental armyworm) larvae in compound treated corn leaves assessed as mortality at 50 mg/kg measured after 4 days; conditions: 96 h
# [9] = tested on: Mythimna separata; assay: Stomach toxicity in fourth-instar Mythimna separata (Oriental armyworm) larvae in compound treated corn leaves assessed as mortality at 2.5 mg/kg measured after 4 days; conditions: 96 h
# [10] = tested on: Mythimna separata; assay: Stomach toxicity in fourth-instar Mythimna separata (Oriental armyworm) larvae in compound treated corn leaves assessed as mortality at 5 mg/kg measured after 4 days; conditions: 96 h
Compound,mortality at 0.5 mg/kg [1] [%],mortality at 200 mg/kg [2] [%],mortality at 2 mg/kg [3] [%],mortality at 100 mg/kg [4] [%],mortality at 1 mg/kg [5] [%],mortality at 25 mg/kg [6] [%],mortality at 10 mg/kg [7] [%],mortality at 50 mg/kg [8] [%],mortality at 2.5 mg/kg [9] [%],mortality at 5 mg/kg [10] [%]
Cc1c(C(=O)NN(C(=O)c2cc([N+](=O)[O-])cc([N+](=O)[O-])c2)C(C)(C)C)ccc2c1CC(C)O2 (stereo not given),10,20,30,0,20,–,–,–,–,–
Cc1c(C(=O)NN(C(=O)c2ccc(Cl)cc2)C(C)(C)C)ccc2c1CC(C)O2 (stereo not given),–,100,0,100,0,90,0,100,–,–
Cc1cccc(C(=O)N(NC(=O)c2ccc3c(c2C)CC(C)O3)C(C)(C)C)c1 (stereo not given),–,100,0,100,0,100,100,100,0,15
Cc1c(C(=O)NN(C(=O)c2cc(Cl)cc(Cl)c2)C(C)(C)C)ccc2c1CC(C)O2 (stereo not given),0,100,80,100,50,90,90,100,0,10
Cc1c(C(=O)NN(C(=O)c2ccc(Cl)cc2Cl)C(C)(C)C)ccc2c1CC(C)O2 (stereo not given),–,100,0,100,0,90,0,100,–,–
Cc1c(C(=O)NN(C(=O)c2ccccc2)C(C)(C)C)ccc2c1CC(C)(C)O2,10,40,50,10,30,–,–,0,–,–
Cc1c(C(=O)NN(C(=O)c2ccccc2[N+](=O)[O-])C(C)(C)C)ccc2c1CC(C)(C)O2,10,50,40,0,20,–,–,–,–,–
Cc1c(C(=O)NN(C(=O)c2cccc([N+](=O)[O-])c2)C(C)(C)C)ccc2c1CC(C)(C)O2,10,10,30,0,20,–,–,–,–,–
Cc1c(C(=O)NN(C(=O)c2ccc([N+](=O)[O-])cc2)C(C)(C)C)ccc2c1CC(C)(C)O2,–,10,20,0,0,–,–,–,–,–
Cc1c(C(=O)NN(C(=O)c2ccccc2Cl)C(C)(C)C)ccc2c1CC(C)(C)O2,0,60,70,0,20,–,–,–,–,–
Cc1c(C(=O)NN(C(=O)c2cccc(Cl)c2)C(C)(C)C)ccc2c1CC(C)(C)O2,–,80,10,10,0,–,–,0,–,–
Cc1c(C(=O)NN(C(=O)c2ccc(Cl)cc2)C(C)(C)C)ccc2c1CC(C)(C)O2,0,90,60,10,10,–,–,0,–,–
COc1ccccc1C(=O)N(NC(=O)c1ccc2c(c1C)CC(C)(C)O2)C(C)(C)C,0,0,20,0,10,–,–,–,–,–
COc1cccc(C(=O)N(NC(=O)c2ccc3c(c2C)CC(C)(C)O3)C(C)(C)C)c1,10,100,40,30,30,0,–,20,–,–
COc1ccc(C(=O)N(NC(=O)c2ccc3c(c2C)CC(C)(C)O3)C(C)(C)C)cc1,–,60,10,0,0,–,–,–,–,–
Cc1cccc(C(=O)N(NC(=O)c2ccc3c(c2C)CC(C)(C)O3)C(C)(C)C)c1,10,100,50,90,10,0,–,30,–,–
Cc1cc(C)cc(C(=O)N(NC(=O)c2ccc3c(c2C)CC(C)(C)O3)C(C)(C)C)c1,–,100,70,100,0,20,0,90,–,–
Cc1c(C(=O)NN(C(=O)c2cc([N+](=O)[O-])cc([N+](=O)[O-])c2)C(C)(C)C)ccc2c1CC(C)(C)O2,10,40,30,0,20,–,–,–,–,–
Cc1c(C(=O)NN(C(=O)c2cc(Cl)cc(Cl)c2)C(C)(C)C)ccc2c1CC(C)(C)O2,10,60,30,0,20,–,–,–,–,–
Cc1c(C(=O)NN(C(=O)c2ccc(Cl)cc2Cl)C(C)(C)C)ccc2c1CC(C)(C)O2,–,90,50,10,0,–,–,0,–,–
Cc1c(C(=O)NN(C(=O)c2ccccc2)C(C)(C)C)ccc2c1CC(C)O2 (stereo not given),–,100,0,100,0,80,0,90,–,–
Cc1c(C(=O)NN(C(=O)c2ccccc2[N+](=O)[O-])C(C)(C)C)ccc2c1CC(C)O2 (stereo not given),0,100,30,100,20,20,0,60,–,–
Cc1c(C(=O)NN(C(=O)c2cccc([N+](=O)[O-])c2)C(C)(C)C)ccc2c1CC(C)O2 (stereo not given),0,20,20,0,10,–,–,–,–,–
Cc1c(C(=O)NN(C(=O)c2ccc([N+](=O)[O-])cc2)C(C)(C)C)ccc2c1CC(C)O2 (stereo not given),–,60,40,0,0,–,–,–,–,–
Cc1c(C(=O)NN(C(=O)c2ccccc2Cl)C(C)(C)C)ccc2c1CC(C)O2 (stereo not given),10,100,30,100,20,40,0,100,–,–
Cc1c(C(=O)NN(C(=O)c2cccc(Cl)c2)C(C)(C)C)ccc2c1CC(C)O2 (stereo not given),10,100,60,100,20,30,10,80,–,0
